The test is described as follows: green-channel fluorescence of compounds in CCRF-Adr cells – cell-based, 488/530 nm, flow cytometry, artefact control for ABC transporter inhibitor project, confirmation (AID 1483). The conditions noted are these: compound autofluorescence 488/530 nm, at 6.6 µM, active compounds read high. The gist of the method: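 System: drug-resistant CCRF-Adr cells; quantity: 3 million cells/mL final; probe or stimulus: no JC-1 substrate added, compound fluorescence only; dosing: one dose, 6.6 µM; timing: 10 min rotation at 25 °C; benchmarks: DMSO control wells; detection: flow cytometry, median green fluorescence at 530 ± 20 nm; read-out: compound-treated cell MFI minus DMSO-treated cell MFI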
In general terms: A flow cytometer gives signals particle by particle.

Each structure is given as a SMILES string. This is one part of the list. A number with no mark means an inactive call.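 Rule for the calls: active = fluorescence beyond the plate control mean plus 3 SD, with a fluorescence-to-maximum score over 2 (cut at about 25 in these data); inactive = the rest.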

For `COC(=O)COc1cc(C)cc2oc(=O)c3c(c12)CCCC3`, the fluorescence was 2.91.

Source of the values: PubChem BioAssay AID1483 (NMMLSC, 2009).
